pEC50: −log10 of the molar value.
Columns and labels:
Vero = experiment: Cytotoxicity against African green monkey Vero cells; type: cell-based; settings: chlorocebus sabaeus
[1] = system: Human immunodeficiency virus 1; experiment: Antiviral activity against HIV1 LAV1 in human PBM cells by RT assay; type: functional, organism-based; settings: for pEC50 / EC90: Human immunodeficiency virus 1, LAV1, PBMC
How it was run: (§1)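 Human PBM cells were infected with HIV-1. The strain was LAI by default, or xxBRU where indicated. Antiviral activity was reported as EC50 and EC90.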

PBMC = experiment: Cytotoxicity against human PBMC; type: cell-based
[2] = system: Human immunodeficiency virus 1; experiment: Antiviral activity against lamivudine-resistant HIV1 M184V mutant in human PBMC cells by RT assay; type: functional, organism-based
How it was run: (§2)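 Human PBM cells infected with lamivudine-resistant HIV-1 M184V and, in parallel, wild-type HIV-1 (xxBRU where footnoted, otherwise LAI). EC50 was determined for each virus, and the mutant EC50 was divided by the wild-type EC50. Carbovir served as positive control.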

[3] = system: Human immunodeficiency virus 1; experiment: Antiviral activity against HIV1 xxBRU in human PBM cells by RT assay; type: functional, organism-based; how it was run: as §1
[4] = system: Human immunodeficiency virus 1; experiment: Ratio of EC50 for lamivudine-resistant HIV1 M184V mutant to EC50 for HIV1 […]; type: functional; how it was run: as §2
[5] = Human immunodeficiency virus 1, PBMC
[6] = Human immunodeficiency virus 1, xxBRU, PBMC

| Compound | pEC50 [1] | EC90 [1] | Activity (Vero) | ED90 [1] | Activity (PBMC) | ED90 [2] | pEC50 [2, 5] | pEC50 [3, 6] | EC90 [3, 6] | Ratio [4] | EC90 [2, 5] | ED90 [3] |
| --- | --- | --- | --- | --- | --- | --- | --- | --- | --- | --- | --- | --- |
| OC[C@@H]1C[C@@H](n2cnc3c(O)ncnc32)CC1(F)F | < 4.00 |  | > 100 µM | >100 µM | > 100 µM |  |  |  |  |  |  |  |
| Nc1nc2c(ncn2[C@@H]2C[C@@H](CO)C(F)(F)C2)c(=O)[nH]1 | < 4.00 |  | > 100 µM | >100 µM | > 100 µM |  |  |  |  |  |  |  |
| OC[C@H]1C[C@H](n2cnc3c(O)ncnc32)C=C1F | < 4.00 |  | > 100 µM | >100 µM | > 100 µM |  |  |  |  |  |  |  |
| Nc1ncnc2c1ncn2[C@H]1C=C(F)[C@H](CO)C1 | 4.83 | 40.6 µM | > 100 µM |  | > 100 µM |  |  |  |  |  |  |  |
| Nc1ccn([C@@H]2C[C@@H](CO)C(F)(F)C2)c(=O)n1 | < 4.00 |  | > 100 µM | >100 µM | > 100 µM |  |  |  |  |  |  |  |
| Nc1nc2c(ncn2[C@H]2C=C(F)[C@H](CO)C2)c(=O)[nH]1 | 6.39 | 2.8 µM | > 100 µM |  | 21.1 µM | 14.9 µM | 5.42 | 7.01 | 0.58 µM | 38.8 |  |  |
| Nc1nc2c(ncn2[C@H]2C=C[C@@H](CO)C2)c(=O)[nH]1 [CARBOVIR] |  |  |  |  |  |  | 6.70 | 7.06 |  | 2.3 | 1.1 µM | 0.27 µM |
| OC[C@@H]1C[C@@H](n2cnc3c(O)ncnc32)C=C1F | < 4.00 |  | > 100 µM | >100 µM | > 100 µM |  |  |  |  |  |  |  |
| Nc1ncnc2c1ncn2[C@@H]1C[C@@H](CO)C(F)(F)C1 | < 4.00 |  | > 100 µM | >100 µM | 95.1 µM |  |  |  |  |  |  |  |
| Nc1ncnc2c1ncn2[C@@H]1C=C(F)[C@@H](CO)C1 | 4.99 | 33.5 µM | > 100 µM |  | > 100 µM |  |  |  |  |  |  |  |

Further lines, with some results ahead:

| pEC50 [1] | EC90 [1] | Compound | Activity (Vero) | ED90 [1] | Activity (PBMC) | ED90 [2] | pEC50 [2, 5] | pEC50 [3, 6] | EC90 [3, 6] | Ratio [4] | EC90 [2, 5] | ED90 [3] |
| --- | --- | --- | --- | --- | --- | --- | --- | --- | --- | --- | --- | --- |
| < 4.00 |  | Nc1ccn([C@H]2C=C(F)[C@H](CO)C2)c(=O)n1 | > 100 µM | >100 µM | > 100 µM |  |  |  |  |  |  |  |
| 4.68 | > 100 µM | Nc1nc2c(ncn2[C@@H]2C=C(F)[C@@H](CO)C2)c(=O)[nH]1 | > 100 µM |  | > 100 µM |  |  |  |  |  |  |  |
| 5.19 | > 100 µM | Cc1cn([C@@H]2C=C(F)[C@@H](CO)C2)c(=O)[nH]c1=O | > 100 µM |  | > 100 µM |  |  |  |  |  |  |  |
| < 4.00 |  | Cc1cn([C@@H]2C[C@@H](CO)C(F)(F)C2)c(=O)[nH]c1=O | > 100 µM | >100 µM | > 100 µM |  |  |  |  |  |  |  |
| 4.16 | > 100 µM | Cc1cn([C@H]2C=C(F)[C@H](CO)C2)c(=O)[nH]c1=O | > 100 µM |  | > 100 µM |  |  |  |  |  |  |  |
| 5.15 | 72 µM | Nc1ccn([C@@H]2C=C(F)[C@@H](CO)C2)c(=O)n1 | > 100 µM |  | > 100 µM |  |  |  |  |  |  |  |

From ChEMBL document CHEMBL1143009, “D- and L-2',3'-didehydro-2',3'-dideoxy-3'-fluoro-carbocyclic nucleosides: synthesis, anti-HIV activity and mechanism of resistance” (J Med Chem, 2007)
